Publication PMC7932937 (Clinical Pharmacokinetics, 2020)
Like-named read-outs stand apart in the source and are kept apart here.

Columns and labels:
[1] = system: baseline non-HDL-cholesterol; experiment: Covariate analysis on baseline non-HDL-cholesterol in the PK/PD model; type: in vivo, people living with HIV; settings: coadministration, final PK/PD model covariate
Method in brief: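 Indirect-response model linked to the final population PK model (plasma rosuvastatin by UHPLC-MS/MS; daily doses 5–20 mg). Drug inhibits kin, with kout = kin/baseline. Covariates (ARV regimen, comedications, diabetes, weight, AST, ALT, age) were tested on baseline only, by stepwise forward inclusion and backward deletion. Continuous covariates were median-centred (linear or allometric), categorical ones coded 0/1. Cholesterol was measured enzymatically (cholesterol oxidase).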

[2] = cited from earlier work
[3] = literature values ref 12, 26, 27; cited from earlier work
[4] = Population pharmacokinetic model; type: in vivo, people living with HIV
Method in brief: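 Adults with HIV on rosuvastatin 5–20 mg daily. Plasma came from a rich-sampling study and from sparse samples at cohort visits, 0.2–38.5 h post-dose, and was assayed by UHPLC-MS/MS. Models tested one or two compartments with first-order, zero-order or mixed absorption. Absorption parameters were fixed from the rich data. Between-subject variability was log-normal; residual error additive on the log scale. Covariate thresholds: ΔOFV 3.84 forward, 7.88 backward.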

[5] = coadministered with cobicistat-boosted darunavir ref 20
[6] = coadministered with ritonavir-boosted atazanavir ref 19
[7] = coadministered with ritonavir-boosted darunavir ref 9
[8] = coadministered with ritonavir-boosted lopinavir ref 30
[9] = estimated from full PK profiles (rich sampling), without variability

Compound	decrease in the baseline non-HDL-cholesterol value [1]	increase in rosuvastatin AUC0–24 [2, 5]	increase in rosuvastatin Cmax [2, 5]	increase in rosuvastatin AUC0–24 [2, 6]	increase in rosuvastatin Cmax [2, 6]	increase in rosuvastatin AUC0–24 [2, 7]	increase in rosuvastatin Cmax [2, 7]	increase in rosuvastatin AUC0–24 [2, 8]	increase in rosuvastatin Cmax [2, 8]	volume of distributions [3]	Cl decrease with boosted PIs that the study was powered to rule out ([4]; coadministered boosted PIs, univariate analysis)	absorption rate constant [4, 9]	duration of zero-order absorption [4, 9]	increase in rosuvastatin Vc ([4]; in women, univariate testing, not significant in multivariate analysis)
Cc1cc(C#N)cc(C)c1Oc1nc(Nc2ccc(C#N)cc2)nc(N)c1Br [etravirine]	14%	–	–	–	–	–	–	–	–	–	–	–	–	–
CC(C)c1nc(N(C)S(C)(=O)=O)nc(-c2ccc(F)cc2)c1/C=C/[C@@H](O)C[C@@H](O)CC(=O)O [rosuvastatin]	–	93%	277%	213%	600%	48%	143%	110%	370%	1255 to 4870 L	≤ 22%	0.306 h⁻¹	0.461 h	three-fold
